The structures appear in SMILES notation. Converted amounts (≈) assume the structure as drawn.

Format in all cases: functional
For assay [1], the species on record is Oryctolagus cuniculus. Description: Tested for its antimetabolic activity by measuring the concentration required for [2-14C]- Urd incorporation into host cell DNA by 50%. To be noted: read-out: ID50 (the source's name). Summed up: (§1)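 Primary rabbit kidney (PRK) cell cultures; incorporation of [methyl-3H]thymidine or [2-14C]2'-deoxyuridine into host cell DNA measured in presence of compound; value is concentration (µg/mL) reducing label incorporation by 50%; concentrations up to 400 µg/mL.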

The species named for assay [2] is Oryctolagus cuniculus. Description: Tested for its antimetabolic activity by measuring the concentration required for [Me-3H] dThd incorporation into host cell DNA by 50%. Conditions: read-out: ID50 (the source's name). The method, boiled down:
as §1

For assay [3], the species on record is Oryctolagus cuniculus. Description: Tested for its antiviral activity in primary rabbit kidney (PRK) cell cultures inoculated with herpes simplex type 1 virus. Summed up:
(§2)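 Primary rabbit kidney (PRK) cell cultures infected with HSV; inhibition of virus-induced cytopathogenicity scored; ID50 (µg/mL) is concentration reducing cytopathogenicity by 50%; means over three HSV-1 strains (KOS, F, McIntyre) or three HSV-2 strains (Lyons, 196, G), range across strains shown; top concentration 400 µg/mL.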

The species named for assay [4] is Oryctolagus cuniculus. Description: Tested for its antiviral activity in primary rabbit kidney (PRK) cell cultures inoculated with herpes simplex type 2 virus. Summed up: as §2
Assay [5] is filed under the species Oryctolagus cuniculus. Kind of assay: Tested for its antiviral activity in primary rabbit kidney (PRK) cell cultures inoculated with vaccinia virus.
Assay [6] is filed under the species Oryctolagus cuniculus. Description: Tested for its antiviral activity in primary rabbit kidney (PRK) cell cultures inoculated with herpes simplex type 2 virus; range 0.2-0.4. Summed up: as §2
Assay [7] is filed under the species Oryctolagus cuniculus. Kind of assay: Tested for its antiviral activity in primary rabbit kidney (PRK) cell cultures inoculated with herpes simplex type 1 virus; range 4-10. Summed up:
as §2

`CS(=O)(=O)Cc1cn([C@H]2C[C@H](O)[C@@H](CO)O2)c(=O)[nH]c1=O`: the IC50 in the assay listed under Oryctolagus cuniculus [1] is over 400 µg/mL; in the assay listed under Oryctolagus cuniculus [2], 300 µg/mL (≈ 937 µM). The ID50 in the assay filed under Oryctolagus cuniculus [3] is 4 µg/mL (≈ 12.5 µM); in the assay filed under Oryctolagus cuniculus [4] it was over 400 µg/mL; in the assay listed under Oryctolagus cuniculus [5] it was 200 µg/mL (≈ 624 µM).

As for `C[S+]([O-])Cc1cn([C@H]2C[C@H](O)[C@@H](CO)O2)c(=O)[nH]c1=O` (some centres not stated), the ID50 in the assay listed under Oryctolagus cuniculus [3] and in the assay listed under Oryctolagus cuniculus [4] was over 400 µg/mL throughout.

Take `O=c1[nH]c(=O)n([C@H]2C[C@H](O)[C@@H](CO)O2)cc1I` [IDOXURIDINE]: the results for the IC50 in the assay filed under Oryctolagus cuniculus [1] and in the assay listed under Oryctolagus cuniculus [2] were 1.2 µg/mL (≈ 3.39 µM) and 2.5 µg/mL (≈ 7.06 µM), respectively. The results for the ID50 in the assay listed under Oryctolagus cuniculus [3], in the assay listed under Oryctolagus cuniculus [5] and in the assay filed under Oryctolagus cuniculus [6] were 0.15 µg/mL (≈ 0.424 µM), 0.2 µg/mL (≈ 0.565 µM) and 0.3 µg/mL (≈ 0.847 µM), respectively.

`CSCc1cn([C@H]2C[C@H](O)[C@@H](CO)O2)c(=O)[nH]c1=O`: the figures for the IC50 in the assay filed under Oryctolagus cuniculus [1] and in the assay listed under Oryctolagus cuniculus [2] were over 400 µg/mL and 100 µg/mL (≈ 347 µM), respectively. In addition, the figures for the ID50 in the assay listed under Oryctolagus cuniculus [7], in the assay listed under Oryctolagus cuniculus [4] and in the assay filed under Oryctolagus cuniculus [5] were 6 µg/mL (≈ 20.8 µM), 4 µg/mL (≈ 13.9 µM) and 200 µg/mL (≈ 694 µM), respectively.

(Values after ChEMBL document CHEMBL1121399, “Synthesis of 5-[(methylthio)methyl]-2'-deoxyuridine, the corresponding sulfoxide and sulfone, and their 5'-phosphates: antiviral effects and thymidylate synthetase inhibition” (1980).)
